The values that follow come from ChEMBL document CHEMBL1135812, “Carbonic anhydrase activators: design of high affinity isozymes I, II, and IV activators, incorporating tri-/tetrasubstituted-pyridinium-azole moieties” (2002).

Assay [1] deals with Carbonic anhydrase 2 (Homo sapiens) (UniProt P00918). As to the kind of experiment: […] of human Carbonic anhydrase II, using histamine as standard. In a few lines:
(§1)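 Esterase assay: initial rates of 4-nitrophenyl acetate hydrolysis read at 400 nm, pH 7.40, 25 °C, substrate 2×10^-2 to 1×10^-6 M. Enzymes were recombinant human CA I (25 nM) and CA II (7 nM) expressed in E. coli BL21(DE3), and CA IV (33 nM) isolated from bovine lung microsomes. Activator and enzyme were preincubated 15 min at room temperature. Non-enzymatic hydrolysis was subtracted. KA is the mean of at least three determinations.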

Assay [2] deals with T1, Carbonic anhydrase 4 (Bos taurus) (UniProt Q95323).
T1 sequence (whole entry): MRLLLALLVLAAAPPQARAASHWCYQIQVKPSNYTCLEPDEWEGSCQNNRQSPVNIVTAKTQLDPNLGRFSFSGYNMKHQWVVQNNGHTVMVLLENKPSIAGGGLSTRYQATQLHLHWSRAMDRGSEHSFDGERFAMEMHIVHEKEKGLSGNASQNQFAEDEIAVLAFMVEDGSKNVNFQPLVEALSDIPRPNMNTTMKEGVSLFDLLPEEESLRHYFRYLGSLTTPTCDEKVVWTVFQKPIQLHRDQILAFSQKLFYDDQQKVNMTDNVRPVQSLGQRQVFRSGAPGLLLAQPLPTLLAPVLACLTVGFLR
The assay is described as follows: Bovine Carbonic anhydrase IV activity using histamine as standard. In short, it runs like this:
as §1

Assay [3] addresses Carbonic anhydrase 1 (Homo sapiens) (UniProt P00915). The assay is described as follows: Activation of human Carbonic anhydrase I, using histamine as standard.
The species named for assay [4] is Homo sapiens. The assay is described as follows: Ex vivo carbonic anhydrase activation was measured after 30 min of incubation of lysed human erythrocyte. It is filed as functional. More on the design: concentration or dose not given beside the values. In a few lines:
(§2)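 Washed fresh human erythrocytes (Tris pH 7.40, 5 mM) were lysed in distilled water, then the supernatant was incubated with 5 μM activator at 37 °C for 30 or 60 min. CA activity (hCA I + hCA II) was read by esterase assay with 4-nitrophenyl acetate. Activity without activator was set as 100%; values are mean of n = 3.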

Assay [5] is filed under the species Homo sapiens. As to the kind of experiment: Ex vivo carbonic anhydrase activation was measured after 60 min of incubation of lysed human erythrocyte. More on the design: concentration or dose not given beside the values. The class given is functional. In a few lines:
as §2

Chain of Carbonic anhydrase 1 (Homo sapiens) (P00915 2-261 limits assumed): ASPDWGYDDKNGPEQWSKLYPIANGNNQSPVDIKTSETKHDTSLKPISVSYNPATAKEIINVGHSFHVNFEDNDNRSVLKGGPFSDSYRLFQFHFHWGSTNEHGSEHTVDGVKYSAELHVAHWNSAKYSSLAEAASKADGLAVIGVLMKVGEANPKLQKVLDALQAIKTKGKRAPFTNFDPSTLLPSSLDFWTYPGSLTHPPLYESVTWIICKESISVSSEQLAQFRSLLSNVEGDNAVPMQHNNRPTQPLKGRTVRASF

Regarding `CCc1cc(-c2ccccc2)cc(CC)[n+]1-c1ncc[nH]1`, the KA in assay [1] worked out at 0.144 µM; in assay [2], 0.009 µM; in assay [3], 0.018 µM.

With `Cc1cc(-c2ccccc2)cc(C)[n+]1-c1ncc[nH]1.[O-][Cl+3]([O-])([O-])[O-]`, the KA in assay [1] amounted to 0.153 µM; in assay [2], 0.013 µM; in assay [3] it was 0.021 µM. Further, the CA activity in assay [4] amounted to 192%; in assay [5] it was 233%.

Consider `CCCc1cc(-c2ccccc2)cc(CCC)[n+]1-c1cc[nH]n1`, for which the KA is 75 µM in assay [1], 1.2 µM in assay [2] and 1.35 µM in assay [3].

Regarding `Cc1c2cc(c(C)[n+]1C1=NCC=N1)CCCCCCCCC2`, the KA in assay [1] came to 0.305 µM; in assay [2], 0.02 µM; in assay [3] it was 0.022 µM.

`Cc1cc(C)[n+](-c2cc[nH]n2)c(C)c1`: the KA in assay [1] amounted to 0.48 µM; in assay [2], 0.045 µM; in assay [3] it was 0.052 µM.

As for `CCCCc1cc(-c2ccccc2)cc(CCCC)[n+]1-c1nn[n-]n1`, the results for the KA in assay [1], in assay [2] and in assay [3] were 145 µM, 6.8 µM and 1.8 µM, respectively.

`CCCc1cc(-c2ccccc2)cc(CCC)[n+]1-c1ncc[nH]1`: the KA turned out to be 48 µM in assay [1], 0.62 µM in assay [2] and 0.247 µM in assay [3].

As for `Cc1cc(-c2ccccc2)cc(C)[n+]1-c1cc[nH]n1`, the KA is 0.359 µM in assay [1], 0.017 µM in assay [2] and 0.035 µM in assay [3].

With `CCCCc1cc(-c2ccccc2)cc(-c2ccccc2)[n+]1-c1ncc[nH]1`, the values for the KA in assay [1], in assay [2] and in assay [3] were 130 µM, 9.55 µM and 2.4 µM, respectively.

Consider `CC(C)c1cc(-c2ccccc2)cc(-c2ccccc2)[n+]1-c1cc[nH]n1`, for which the KA in assay [1] was 130 µM; in assay [2] it was 5.29 µM; in assay [3] it was 2.5 µM.

Consider `CC(C)c1cc(-c2ccccc2)cc(-c2ccccc2)[n+]1-c1nn[n-]n1`, for which the values for the KA in assay [1], in assay [2] and in assay [3] were 134 µM, 10.1 µM and 2.87 µM, respectively.

Take `c1ccc(-c2cc(-c3ccccc3)[n+](-c3ncc[nH]3)c(-c3ccccc3)c2)cc1`: the KA is more than 150 µM in assay [1], more than 50 µM in assay [2] and 15 µM in assay [3].

As for `CCc1cc(-c2ccccc2)cc(-c2ccccc2)[n+]1-c1cc[nH]n1`, the values for the KA in assay [1], in assay [2] and in assay [3] were 118 µM, 3.41 µM and 2.34 µM, respectively.

Turning to `CCCCc1cc(-c2ccccc2)cc(CCCC)[n+]1-c1cc[nH]n1`, the KA in assay [1] was 140 µM; in assay [2] it was 2.59 µM; in assay [3], 1.76 µM.

For the compound `CCc1cc(-c2ccccc2)cc(-c2ccccc2)[n+]1-c1ncc[nH]1`, the KA in assay [1] turned out to be 84 µM; in assay [2], 2.56 µM; in assay [3], 1.05 µM.

`Cc1cc(C)[n+](-c2ncc[nH]2)c(-c2ccccc2)c1`: the KA was found to be 59 µM in assay [1], 0.975 µM in assay [2] and 0.36 µM in assay [3].

As for `Cc1cc(-c2ccccc2)cc(-c2ccccc2)[n+]1-c1nn[n-]n1`, the KA in assay [1] amounted to 108 µM; in assay [2], 5.24 µM; in assay [3] it was 1.1 µM.

As for `CCc1cc(-c2ccccc2)cc(CC)[n+]1-c1nn[n-]n1`, the KA was determined as 1.23 µM in assay [1], 0.055 µM in assay [2] and 0.064 µM in assay [3].

For `CCCc1cc(-c2ccccc2)cc(CCC)[n+]1-c1nn[n-]n1`, the KA in assay [1] stood at 136 µM; in assay [2], 1.55 µM; in assay [3], 2.12 µM.

As for `Cc1cc(C)[n+](-c2cc[nH]n2)c(C)c1C`, the KA in assay [1] amounted to 0.457 µM; in assay [2], 0.038 µM; in assay [3], 0.049 µM.

With `c1ccc(-c2cc(-c3ccccc3)[n+](-c3nn[n-]n3)c(-c3ccccc3)c2)cc1`, the KA in assay [1] is more than 150 µM; in assay [2] it was more than 50 µM; in assay [3], 41 µM.

As for `CCc1cc(-c2ccccc2)cc(-c2ccccc2)[n+]1-c1nn[n-]n1`, the KA in assay [1] came out at 140 µM; in assay [2], 12.5 µM; in assay [3], 3.05 µM.

Turning to `CC(C)c1cc(-c2ccccc2)cc(C(C)C)[n+]1-c1ncc[nH]1.[O-][Cl+3]([O-])([O-])[O-]`, the values for the KA in assay [1], in assay [2] and in assay [3] were 0.095 µM, 0.006 µM and 0.012 µM, respectively. Moreover, the CA activity came to 256% in assay [4] and 298% in assay [5].

Turning to `CCCc1cc(-c2ccccc2)cc(-c2ccccc2)[n+]1-c1cc[nH]n1`, the results for the KA in assay [1], in assay [2] and in assay [3] were 135 µM, 8.23 µM and 2.78 µM, respectively.

`CC(C)c1cc(-c2ccccc2)cc(C(C)C)[n+]1-c1nn[n-]n1`: the KA in assay [1] came to 1.15 µM; in assay [2], 0.012 µM; in assay [3], 0.05 µM. In addition, the results for the CA activity in assay [4] and in assay [5] were 173% and 212%, respectively.

As for `Cc1cc(-c2ccccc2)cc(-c2ccccc2)[n+]1-c1cc[nH]n1`, the KA is 96 µM in assay [1], 1.85 µM in assay [2] and 0.64 µM in assay [3].

For the compound `CCCCc1cc(-c2ccccc2)cc(-c2ccccc2)[n+]1-c1cc[nH]n1`, the KA in assay [1] is more than 150 µM; in assay [2], more than 50 µM; in assay [3] it was 5.64 µM.

Take `Cc1c2cc(c(C)[n+]1-c1cc[nH]n1)CCCCCCCCC2`: the KA in assay [1] is 0.412 µM; in assay [2], 0.033 µM; in assay [3] it was 0.037 µM.

Regarding `CCc1cc(-c2ccccc2)cc(CC)[n+]1-c1cc[nH]n1`, the KA in assay [1] turned out to be 0.306 µM; in assay [2], 0.015 µM; in assay [3], 0.027 µM.

Consider `NCCc1c[nH]cn1` [HISTAMINE], for which the KA in assay [1] worked out at 125 µM; in assay [2] it was 41 µM; in assay [3] it was 2.1 µM. The CA activity in assay [4] is recorded as 121%; in assay [5] it was 130%.

With `Cc1cc(-c2ccccc2)cc(-c2ccccc2)[n+]1-c1ncc[nH]1`, the figures for the KA in assay [1], in assay [2] and in assay [3] were 62 µM, 1.24 µM and 0.303 µM, respectively.

As for `CCCCc1cc(-c2ccccc2)cc(-c2ccccc2)[n+]1-c1nn[n-]n1`, the values for the KA in assay [1], in assay [2] and in assay [3] were more than 150 µM, more than 50 µM and 10.5 µM, respectively.

For the compound `Cc1cc(C(C)C)[n+](-c2ncc[nH]2)c(C(C)C)c1`, the KA was 0.13 µM in assay [1], 0.008 µM in assay [2] and 0.024 µM in assay [3].

As for `CCCCc1cc(-c2ccccc2)cc(CCCC)[n+]1-c1ncc[nH]1`, the KA in assay [1] is 86 µM; in assay [2], 1.89 µM; in assay [3], 0.651 µM.

`Cc1cc(C)[n+](-c2ncc[nH]2)c(C)c1`: the results for the KA in assay [1], in assay [2] and in assay [3] were 0.347 µM, 0.021 µM and 0.036 µM, respectively.

As to `c1ccc(-c2cc(-c3ccccc3)[n+](-c3cc[nH]n3)c(-c3ccccc3)c2)cc1`, the results for the KA in assay [1], in assay [2] and in assay [3] were more than 150 µM, more than 50 µM and 32 µM, respectively.

Regarding `Cc1cc(-c2ccccc2)cc(C)[n+]1-c1nn[n-]n1`, the results for the KA in assay [1], in assay [2] and in assay [3] were 1.39 µM, 0.063 µM and 0.076 µM, respectively.

As to `CCCc1cc(-c2ccccc2)cc(-c2ccccc2)[n+]1-c1nn[n-]n1`, the figures for the KA in assay [1], in assay [2] and in assay [3] were more than 150 µM, 15.5 µM and 4.21 µM, respectively.

On to `Cc1cc(C)[n+](-c2cc[nH]n2)c(-c2ccccc2)c1`, for which the values for the KA in assay [1], in assay [2] and in assay [3] were 83 µM, 1.68 µM and 0.875 µM, respectively.

On to `CC(C)c1cc(-c2ccccc2)cc(C(C)C)[n+]1-c1cc[nH]n1.[O-][Cl+3]([O-])([O-])[O-]`, for which the KA in assay [1] was determined as 0.155 µM; in assay [2] it was 0.008 µM; in assay [3], 0.021 µM. For the same compound, the values for the CA activity in assay [4] and in assay [5] were 189% and 234%, respectively.

`CCCc1cc(-c2ccccc2)cc(-c2ccccc2)[n+]1-c1ncc[nH]1`: the KA worked out at 130 µM in assay [1], 5.76 µM in assay [2] and 1.9 µM in assay [3].

As for `Cc1cc(C(C)C)[n+](-c2cc[nH]n2)c(C(C)C)c1`, the KA in assay [1] turned out to be 0.264 µM; in assay [2] it was 0.016 µM; in assay [3], 0.038 µM.

Consider `CC(C)c1cc(-c2ccccc2)cc(-c2ccccc2)[n+]1-c1ncc[nH]1`, for which the KA in assay [1] was determined as 107 µM; in assay [2], 3.14 µM; in assay [3], 1.54 µM.
